{"source": "paper PMC11019407", "about": "(RSC Advances, 2024)", "key": {"[1]": {"system": "C. albicans, T. mentagrophytes, T. rubrum, and M. gypseum", "test": "Antifungal activity, paper disk diffusion, statements over all fungi", "assay_type": "cell-based", "details": "all fungus", "method_in_brief": "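Fungi (C. albicans, T. mentagrophytes, T. rubrum, M. gypseum) were swabbed onto Potato Dextrose Agar plates. Inocula were prepared in LB broth for 24 h at 37 °C. 6 mm paper disks were loaded with 30 μL of test compound at 3.125–300 μM. Fluconazole (1 mg mL−1) was the standard.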"}, "[2]": {"system": "NO production in RAW264.7 cells", "test": "Inhibition of NO production in LPS-stimulated RAW264.7 cells", "assay_type": "cell-based", "details": "Mus musculus, RAW264.7, read-out: IC50 of NO inhibition", "method_in_brief": "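RAW 264.7 cells were grown in DMEM with 2 mM L-glutamine, 10 mM HEPES, 1 mM sodium pyruvate and 10% FBS. Cells were seeded at 2 × 10^5 per well and incubated 3 days at 37 °C, 5% CO2. Nitric oxide was quantified with Griess reagent, L-NMMA served as positive control, and IC50 was reported.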"}, "[3]": {"system": "E. coli, P. aeruginosa, MRSA, S. faecalis", "test": "Antibacterial activity, paper disk diffusion, statements over several bacteria", "assay_type": "cell-based", "details": "for inhibition in words: printed as E. coli, P. aeruginosa, and MRSA in the antifungal section", "method_in_brief": "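Bacteria (E. coli, P. aeruginosa, S. faecalis, MRSA) were grown in LB broth for 24 h at 37 °C, then swabbed evenly onto Mueller–Hinton agar. 6 mm paper disks received 30 μL of test compound at 3.125–300 μM. Ampicillin (1 mg mL−1) was the standard.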"}, "α-glucosidase enzyme": {"target": "α-glucosidase enzyme (Saccharomyces cerevisiae, UniProt P53341)", "sequence (P53341 whole entry)": "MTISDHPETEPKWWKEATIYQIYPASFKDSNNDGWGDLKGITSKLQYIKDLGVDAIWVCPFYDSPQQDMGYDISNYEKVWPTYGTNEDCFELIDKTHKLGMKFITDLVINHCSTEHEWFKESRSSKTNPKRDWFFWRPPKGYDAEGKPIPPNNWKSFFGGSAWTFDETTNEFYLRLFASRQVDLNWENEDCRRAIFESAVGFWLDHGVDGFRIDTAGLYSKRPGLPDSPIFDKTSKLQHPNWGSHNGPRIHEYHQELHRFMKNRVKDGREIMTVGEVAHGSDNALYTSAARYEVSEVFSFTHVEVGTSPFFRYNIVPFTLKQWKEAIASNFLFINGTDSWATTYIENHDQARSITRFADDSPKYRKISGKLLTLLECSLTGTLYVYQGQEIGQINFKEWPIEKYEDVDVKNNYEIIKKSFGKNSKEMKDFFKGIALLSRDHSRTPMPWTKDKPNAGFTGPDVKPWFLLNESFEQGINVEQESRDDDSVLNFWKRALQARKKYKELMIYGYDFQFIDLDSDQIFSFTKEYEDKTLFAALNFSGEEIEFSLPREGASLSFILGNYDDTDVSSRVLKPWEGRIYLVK", "test": "Alpha-glucosidase inhibition", "assay_type": "biochemical"}}, "data": [{"smiles": "COC(=O)C1=CO[C@@H](O[C@@H]2O[C@H](CO)[C@@H](O)[C@H](O)[C@H]2O)[C@H]2[C@@H]1[C@H](O)C[C@]2(C)OC(C)=O", "note": "[Compound 3, barlerin]", "values": [{"measurement": "antifungal inhibition in words", "setting": "[1]", "value": "weak inhibitions or inactive"}]}, {"smiles": "C[C@]1(OC(=O)/C=C/c2ccccc2)C[C@@H](O)[C@]2(O)C=CO[C@@H](O[C@@H]3O[C@H](CO)[C@@H](O)[C@H](O)[C@H]3O)[C@@H]21", "note": "[Compound 4, harpagoside]", "values": [{"measurement": "antifungal inhibition in words", "setting": "[1]", "value": "weak inhibitions or inactive"}, {"measurement": "IC50", "setting": "[2]", "value": "25.9 ± 3.32", "unit": "µM"}]}, {"smiles": "O=C(O)c1c[nH]c2ccccc12", "note": "[Compound 6, indole-3-carboxylic acid]", "values": [{"measurement": "inhibition in words", "setting": "[3]", "value": "weak inhibitions or inactive"}]}, {"smiles": "C[C@H]1[C@H](C)CC[C@]2(C(=O)O)CC[C@]3(C)C(=CC[C@@H]4[C@@]5(C)CC[C@H](O)C(C)(C)[C@@H]5CC[C@]43C)[C@H]12", "note": "[Compound 7, ursolic acid]", "values": [{"measurement": "inhibition in words", "setting": "[3]", "value": "weak inhibitions or inactive"}, {"measurement": "IC50", "setting": "[2]", "value": "18.2 ± 0.7", "unit": "µM"}]}, {"smiles": "C[C@@H]1CC[C@]2(C(=O)O)CC[C@]3(C)C(=CC[C@@H]4[C@@]5(C)CC[C@H](O)[C@@](C)(CO)[C@@H]5CC[C@]43C)[C@@H]2[C@]1(C)O", "note": "[Compound 9, rotundic acid]", "values": [{"measurement": "antifungal inhibition in words", "setting": "[1]", "value": "weak inhibitions or inactive"}]}, {"smiles": "C[C@@H]1O[C@@H](O[C@@H]2[C@@H](O)[C@H](OCCc3ccc(O)c(O)c3)O[C@H](CO)[C@H]2OC(=O)/C=C/c2ccc(O)c(O)c2)[C@H](O)[C@H](O)[C@H]1O", "note": "[Compound 12, verbacoside]", "values": [{"measurement": "antifungal inhibition in words", "setting": "[1]", "value": "weak inhibitions or inactive"}, {"measurement": "IC50", "setting": "α-glucosidase enzyme", "value": 42.4, "unit": "µM"}]}, {"smiles": "[H]/N=C(/NC)NCCC[C@H](N)C(=O)O", "note": "[L-NMMA, reference compound]", "values": [{"measurement": "IC50", "setting": "[2]", "value": 41.3, "unit": "µM"}]}, {"smiles": "CC1(C)S[C@@H]2[C@H](NC(=O)[C@H](N)c3ccccc3)C(=O)N2[C@H]1C(=O)O", "note": "[ampicillin, reference compound]", "values": [{"measurement": "MIC", "setting": "[3]; read-out: MIC values against four bacteria", "value": "3.12 to 6.25", "unit": "µM"}]}]}
